{
  "source": "ChEMBL document CHEMBL2010740",
  "about": "“Synthesis and evaluation of 2-amido-3-carboxamide thiophene CB₂ receptor agonists for pain management” (Bioorg Med Chem Lett, 2012)",
  "key": {"[1]": {"molecular_target": "T1, Cannabinoid receptor 1 (Homo sapiens, UniProt P21554)", "T1 sequence (P21554 whole entry)": "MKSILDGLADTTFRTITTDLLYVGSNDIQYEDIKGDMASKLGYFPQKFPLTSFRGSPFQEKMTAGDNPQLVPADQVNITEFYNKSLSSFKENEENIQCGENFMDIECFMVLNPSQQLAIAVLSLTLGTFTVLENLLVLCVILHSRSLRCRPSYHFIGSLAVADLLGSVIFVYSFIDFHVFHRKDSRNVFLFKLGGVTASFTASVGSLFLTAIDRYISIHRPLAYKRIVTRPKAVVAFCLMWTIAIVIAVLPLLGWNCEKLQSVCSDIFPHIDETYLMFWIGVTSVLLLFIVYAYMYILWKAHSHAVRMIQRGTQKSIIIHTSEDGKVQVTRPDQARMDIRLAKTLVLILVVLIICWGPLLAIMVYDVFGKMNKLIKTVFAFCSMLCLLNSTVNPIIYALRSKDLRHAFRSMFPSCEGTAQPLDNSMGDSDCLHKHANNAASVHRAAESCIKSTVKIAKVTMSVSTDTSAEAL", "test": "Displacement of [3H]CP-55940 from human recombinant CB1 receptor expressed in CHO cells after 90 mins", "assay_type": "cell-based", "outline": "(§1)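 Competitive binding: [³H]CP-55,940 displaced from membranes of HEK 293 cells stably transfected with human or rat CB₂, or CHO cells stably transfected with human or rat CB₁. Reported as pKi. Determinations >2 (duplicate of duplicate).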"}, "[2]": {"molecular_target": "T2, Cannabinoid receptor 1 (Rattus norvegicus, UniProt P20272)", "T2 sequence (P20272 whole entry)": "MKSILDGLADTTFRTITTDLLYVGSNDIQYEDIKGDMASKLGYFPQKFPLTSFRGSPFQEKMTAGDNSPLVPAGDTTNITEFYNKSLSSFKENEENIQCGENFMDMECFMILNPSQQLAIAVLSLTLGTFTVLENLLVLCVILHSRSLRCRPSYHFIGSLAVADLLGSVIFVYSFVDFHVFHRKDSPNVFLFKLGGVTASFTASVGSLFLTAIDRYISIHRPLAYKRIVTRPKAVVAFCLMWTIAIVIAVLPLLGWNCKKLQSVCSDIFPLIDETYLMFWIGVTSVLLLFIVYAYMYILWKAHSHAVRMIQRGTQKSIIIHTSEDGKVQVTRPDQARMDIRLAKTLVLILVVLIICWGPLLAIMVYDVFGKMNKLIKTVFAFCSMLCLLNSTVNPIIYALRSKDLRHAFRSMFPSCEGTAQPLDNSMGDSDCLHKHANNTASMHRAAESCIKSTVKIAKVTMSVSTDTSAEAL", "test": "Displacement of [3H]CP-55940 from rat recombinant CB1 receptor expressed in CHO cells after 90 mins", "assay_type": "cell-based", "outline": "as §1"}, "[3]": {"molecular_target": "T3, Cannabinoid receptor 2 (Rattus norvegicus, UniProt Q9QZN9)", "T3 sequence (Q9QZN9 whole entry)": "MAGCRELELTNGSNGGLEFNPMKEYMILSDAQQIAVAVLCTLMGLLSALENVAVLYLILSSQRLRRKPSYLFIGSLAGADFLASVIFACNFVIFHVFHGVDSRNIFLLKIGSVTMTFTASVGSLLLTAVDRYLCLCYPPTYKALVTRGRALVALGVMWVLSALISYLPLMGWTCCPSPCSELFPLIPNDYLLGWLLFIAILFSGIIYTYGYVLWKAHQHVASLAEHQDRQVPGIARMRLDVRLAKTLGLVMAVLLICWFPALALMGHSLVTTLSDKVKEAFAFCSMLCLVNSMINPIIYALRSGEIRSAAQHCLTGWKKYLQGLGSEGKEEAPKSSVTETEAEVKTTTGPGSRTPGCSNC", "test": "Displacement of [3H]CP-55940 from rat recombinant CB2 receptor expressed in HEK293 cells after 90 mins", "assay_type": "cell-based", "outline": "as §1"}, "[4]": {"molecular_target": "T4, Cannabinoid receptor 2 (Homo sapiens, UniProt P34972)", "T4 sequence (P34972 whole entry)": "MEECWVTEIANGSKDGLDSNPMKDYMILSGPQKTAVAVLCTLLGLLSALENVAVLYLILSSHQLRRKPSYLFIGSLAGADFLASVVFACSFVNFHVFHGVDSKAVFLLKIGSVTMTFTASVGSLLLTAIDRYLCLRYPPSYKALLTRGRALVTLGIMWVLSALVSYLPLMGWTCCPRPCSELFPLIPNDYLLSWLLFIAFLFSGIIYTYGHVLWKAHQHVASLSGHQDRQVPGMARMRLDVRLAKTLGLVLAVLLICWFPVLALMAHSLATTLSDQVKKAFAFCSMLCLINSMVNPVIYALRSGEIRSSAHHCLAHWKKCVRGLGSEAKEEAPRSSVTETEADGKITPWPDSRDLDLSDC", "test": "Agonist activity at human recombinant CB2 receptor expressed in HEK293 cells assessed as inhibition of forskolin-induced cAMP production after 20 mins by ELISA", "assay_type": "functional, cell-based", "outline": "(§2)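 cAMP assay in HEK 293 cells stably expressing the relevant CB receptor, with a fixed concentration of forskolin. cAMP was quantified by ELISA. Activation is given as percent of the CP-55,940 control response.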"}, "[5]": {"molecular_target": "T2, Cannabinoid receptor 1", "test": "Agonist activity at rat recombinant CB1 receptor expressed in HEK293 cells assessed as inhibition of forskolin-induced cAMP production after 20 mins by ELISA", "assay_type": "functional, cell-based", "outline": "as §2"}, "[6]": {"molecular_target": "T4, Cannabinoid receptor 2", "test": "Agonist activity at human recombinant CB2 receptor expressed in HEK293 cells co-expressing chimeric Gaq/o protein by FLIPR assay", "assay_type": "functional, cell-based", "outline": "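FLIPR functional assay in HEK 293 cells stably co-expressing chimeric Gαq/o protein and the CB receptor. Net peak evoked response was compared with the peak response to CP-55,940.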"}, "[7]": {"molecular_target": "T5, Cannabinoid receptor 2 (Rattus norvegicus) (UniProt Q9QZN9)", "T5 sequence (whole entry)": "T3 sequence (Q9QZN9 whole entry)", "test": "Agonist activity at rat recombinant CB2 receptor expressed in HEK293 cells assessed as inhibition of forskolin-induced cAMP production after 20 mins by ELISA relative to CP55940", "assay_type": "functional, cell-based", "outline": "as §2"}, "[8]": {"molecular_target": "T3, Cannabinoid receptor 2", "test": "Agonist activity at rat recombinant CB2 receptor expressed in HEK293 cells assessed as inhibition of forskolin-induced cAMP production after 20 mins by ELISA", "assay_type": "functional, cell-based", "outline": "as §2"}, "[9]": {"molecular_target": "T4, Cannabinoid receptor 2", "test": "Displacement of [3H]CP-55940 from human recombinant CB2 receptor expressed in HEK293 cells after 90 mins", "assay_type": "cell-based", "outline": "as §1"}, "[10]": {"molecular_target": "T1, Cannabinoid receptor 1", "test": "Agonist activity at human recombinant CB1 receptor expressed in HEK293 cells assessed as inhibition of forskolin-induced cAMP production after 20 mins by ELISA", "assay_type": "functional, cell-based", "outline": "as §2"}, "[11]": {"test": "Plasma protein binding in human", "assay_type": "ADME, cell-free", "details": "read-out: PPB (converted)"}, "[12]": {"test": "Plasma protein binding in rat", "assay_type": "ADME, cell-free", "details": "read-out: PPB (converted)"}},
  "data": [
    {"compound": "O=C(c1c(NC(=O)C23CC4CC(CC2C4)C3)sc2c1CCOC2)N1CC(F)(F)C1", "values": [
      {"measurement": "Ki", "setting": "[1]", "result": 3.39, "unit": "µM"},
      {"measurement": "Ki", "setting": "[2]", "result": 66.1, "unit": "nM"},
      {"measurement": "Ki", "setting": "[3]", "result": 46.8, "unit": "nM"},
      {"measurement": "IC50", "setting": "[4]", "result": 0.2, "unit": "nM"},
      {"measurement": "IC50", "setting": "[5]", "result": 229, "unit": "nM"},
      {"measurement": "IC50", "setting": "[6]", "result": 5.62, "unit": "nM"},
      {"measurement": "Imax", "setting": "[7]", "result": 53, "unit": "%"},
      {"measurement": "IC50", "setting": "[8]", "result": 9.55, "unit": "nM"},
      {"measurement": "Ki", "setting": "[9]", "result": 5.62, "unit": "nM"},
      {"measurement": "IC50", "setting": "[10]", "result": 550, "unit": "nM"}
    ]},
    {"compound": "CCCNC(=O)c1c(NC(=O)C23CC4CC(CC2C4)C3)sc2c1CCCC2", "values": [
      {"measurement": "Ki", "setting": "[1]", "result": 1.91, "unit": "µM"},
      {"measurement": "Ki", "setting": "[2]", "result": 46.8, "unit": "nM"},
      {"measurement": "Ki", "setting": "[3]", "result": 3.55, "unit": "nM"},
      {"measurement": "IC50", "setting": "[4]", "result": 9.77, "unit": "nM"},
      {"measurement": "IC50", "setting": "[6]", "result": 83.2, "unit": "nM"},
      {"measurement": "Ki", "setting": "[9]", "result": 1.95, "unit": "nM"}
    ]},
    {"compound": "CCCNC(=O)c1c(NC(=O)c2c(F)cccc2C(F)(F)F)sc2c1CCOC2", "values": [
      {"measurement": "Ki", "setting": "[1]", "result": "> 10", "unit": "µM"},
      {"measurement": "Ki", "setting": "[3]", "result": 331, "unit": "nM"},
      {"measurement": "Ki", "setting": "[9]", "result": 105, "unit": "nM"}
    ]},
    {"compound": "CCNC(=O)c1c(NC(=O)C23CC4CC(CC2C4)C3)sc2c1CCOC2", "values": [
      {"measurement": "Ki", "setting": "[1]", "result": "> 10", "unit": "µM"},
      {"measurement": "Ki", "setting": "[3]", "result": 295, "unit": "nM"},
      {"measurement": "Ki", "setting": "[9]", "result": 214, "unit": "nM"}
    ]},
    {"compound": "CCCNC(=O)c1c(NC(=O)C23CC4CC(CC2C4)C3)sc2c1CCNC2", "values": [
      {"measurement": "fraction unbound", "setting": "[11]", "result": "< 0.01"},
      {"measurement": "Ki", "setting": "[9]", "result": "> 1000", "unit": "nM"},
      {"measurement": "fraction unbound", "setting": "[12]", "result": "< 0.01"}
    ]},
    {"compound": "CCCNC(=O)c1c(NC(=O)C2CC3CCC2C3)sc2c1CCOC2", "note": "(configuration not stated)", "values": [
      {"measurement": "Ki", "setting": "[1]", "result": "> 10", "unit": "µM"},
      {"measurement": "Ki", "setting": "[3]", "result": 269, "unit": "nM"},
      {"measurement": "Ki", "setting": "[9]", "result": 105, "unit": "nM"}
    ]},
    {"compound": "CCCNC(=O)c1c(NC(=O)C23CC4CC(CC2C4)C3)sc2c1CCN(C)C2", "values": [
      {"measurement": "Ki", "setting": "[1]", "result": "> 10", "unit": "µM"},
      {"measurement": "Ki", "setting": "[3]", "result": 5.89, "unit": "nM"},
      {"measurement": "IC50", "setting": "[6]", "result": "> 10000", "unit": "nM"},
      {"measurement": "Ki", "setting": "[9]", "result": 91.2, "unit": "nM"}
    ]}
  ]
}
